Measurements: paper PMC6217956 (The FEBS journal, 2016)

Key:
Assay type in all cases: binding
[1] = target: T1, PTN (Homo sapiens, UniProt P21246); test: PRE control experiment with 4-hydroxy-TEMPO; details: under the condition of the PRE experiments
T1 sequence (P21246 33-168): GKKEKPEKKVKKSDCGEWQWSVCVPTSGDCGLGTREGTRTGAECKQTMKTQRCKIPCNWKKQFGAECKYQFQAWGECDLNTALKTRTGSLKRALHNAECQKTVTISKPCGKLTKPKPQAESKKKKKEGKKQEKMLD

[2] = target: T2, wild type PTN (Homo sapiens, UniProt P21246); test: Immobilized CSA and CSE ELISA of wild type PTN; details: immobilized native CS, biotinylated wild type PTN, Langmuir isotherm 1:1
T2 sequence (P21246 33-168): T1 sequence (P21246 33-168)
In short: (§1)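 Human PTN (wild type or residues 1–114) was expressed in E. coli Origami B (DE3), purified on a heparin column, and biotinylated by EDC coupling to amine-PEG-biotin (MES pH 5.5). CSA or CSE was EDC/NHS-crosslinked overnight to poly-L-lysine-coated amine plates, then blocked with 5% BSA for 1.5 h. PTN at 2.5–0.015 μg/ml, 1 h; streptavidin-HRP 1 h; TMB; HCl stop; A450. Kd by 1:1 Langmuir fit; ≥3 runs, triplicate points.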

[3] = target: T3, C-terminal truncated PTN (residues 1 to 114) (Homo sapiens, UniProt P21246); test: Immobilized CSA and CSE ELISA of C-terminal truncated PTN; details: immobilized native CS, biotinylated truncated PTN (residues 1 to 114)
T3 sequence (P21246 33-146): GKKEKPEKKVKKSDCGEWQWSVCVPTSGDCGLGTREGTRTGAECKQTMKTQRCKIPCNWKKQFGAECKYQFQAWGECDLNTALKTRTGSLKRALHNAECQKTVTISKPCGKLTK
In short: as §1

Molecule | non-specific interactions between the TEMPO moiety and PTN [1] | Kd [2] | Kd [3]
CC1(C)CC(O)CC(C)(C)N1[O] [4-hydroxy-TEMPO] | no non-specific interactions | – | –
Chondroitin Sulfate A [CSA] | – | ~17 nM | failed to bind
Chondroitin Sulfate E [CSE] | – | four to five | four to five
